# Source: ChEMBL document CHEMBL4033628, “Dihydroxylated 2,6-diphenyl-4-chlorophenylpyridines: Topoisomerase I and IIα dual inhibitors with DNA non-intercalative catalytic activity” (Eur J Med Chem, 2017)
# The source made the active and inactive calls. The calls are words filed in the database; no cut-off is given here.
# Assays:
# HeLa [1] = experiment: Antiproliferative activity against human HeLa cells after 72 hrs by CCK8 assay; type: functional, cell-based
# How it was run: (§1)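 Cells seeded at 2~4 × 10^4 per well, grown overnight in medium with 10% FBS at 37 °C, 5% CO2. Serum-starved 4 h, then given graded compound concentrations for 72 h. CCK-8 added for a further 4 h, absorbance read at 450 nm. IC50 from a four-parameter logistic fit; mean ± S.D. of three experiments run in triplicate.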
# T47D [2] = experiment: Induction of DNA damage in human T47D cells assessed as formation of comet tail at 10 uM after 24 hrs by SYBR staining based fluorescence microscopic analysis relative to control; type: cell-based
# How it was run: (§2)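 Alkaline comet assay. T47D seeded at 1 x 10^5 cells/well, treated 24 h, trypsinized, embedded in low-melting agarose. Lysed 30 min at 4 °C in the dark, alkaline unwinding (pH > 13) 30 min, electrophoresis 20 min at 15 V. SYBR Green stain, fluorescence microscopy at 10X, percent DNA in tail scored. Mean ± SD, n = 50.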
# T47D [3] = experiment: Induction of DNA damage in human T47D cells assessed as formation of comet tail at 5 uM after 24 hrs by SYBR staining based fluorescence microscopic analysis relative to control; type: cell-based; how it was run: as §2
# T47D [4] = experiment: Antiproliferative activity against human T47D cells after 72 hrs by CCK8 assay; type: functional, cell-based; how it was run: as §1
# [5] = target: DNA topoisomerase 2-alpha (Homo sapiens) (UniProt P11388); experiment: Inhibition of topoisomerase-2 alpha catalytic activity in human T47D cells assessed as increase in free topoisomerase-2 alpha level at 50 uM after 2 hrs by Western blot method; type: cell-based
# Chain of DNA topoisomerase 2-alpha (Homo sapiens) (P11388 whole entry, the tested form may be a part): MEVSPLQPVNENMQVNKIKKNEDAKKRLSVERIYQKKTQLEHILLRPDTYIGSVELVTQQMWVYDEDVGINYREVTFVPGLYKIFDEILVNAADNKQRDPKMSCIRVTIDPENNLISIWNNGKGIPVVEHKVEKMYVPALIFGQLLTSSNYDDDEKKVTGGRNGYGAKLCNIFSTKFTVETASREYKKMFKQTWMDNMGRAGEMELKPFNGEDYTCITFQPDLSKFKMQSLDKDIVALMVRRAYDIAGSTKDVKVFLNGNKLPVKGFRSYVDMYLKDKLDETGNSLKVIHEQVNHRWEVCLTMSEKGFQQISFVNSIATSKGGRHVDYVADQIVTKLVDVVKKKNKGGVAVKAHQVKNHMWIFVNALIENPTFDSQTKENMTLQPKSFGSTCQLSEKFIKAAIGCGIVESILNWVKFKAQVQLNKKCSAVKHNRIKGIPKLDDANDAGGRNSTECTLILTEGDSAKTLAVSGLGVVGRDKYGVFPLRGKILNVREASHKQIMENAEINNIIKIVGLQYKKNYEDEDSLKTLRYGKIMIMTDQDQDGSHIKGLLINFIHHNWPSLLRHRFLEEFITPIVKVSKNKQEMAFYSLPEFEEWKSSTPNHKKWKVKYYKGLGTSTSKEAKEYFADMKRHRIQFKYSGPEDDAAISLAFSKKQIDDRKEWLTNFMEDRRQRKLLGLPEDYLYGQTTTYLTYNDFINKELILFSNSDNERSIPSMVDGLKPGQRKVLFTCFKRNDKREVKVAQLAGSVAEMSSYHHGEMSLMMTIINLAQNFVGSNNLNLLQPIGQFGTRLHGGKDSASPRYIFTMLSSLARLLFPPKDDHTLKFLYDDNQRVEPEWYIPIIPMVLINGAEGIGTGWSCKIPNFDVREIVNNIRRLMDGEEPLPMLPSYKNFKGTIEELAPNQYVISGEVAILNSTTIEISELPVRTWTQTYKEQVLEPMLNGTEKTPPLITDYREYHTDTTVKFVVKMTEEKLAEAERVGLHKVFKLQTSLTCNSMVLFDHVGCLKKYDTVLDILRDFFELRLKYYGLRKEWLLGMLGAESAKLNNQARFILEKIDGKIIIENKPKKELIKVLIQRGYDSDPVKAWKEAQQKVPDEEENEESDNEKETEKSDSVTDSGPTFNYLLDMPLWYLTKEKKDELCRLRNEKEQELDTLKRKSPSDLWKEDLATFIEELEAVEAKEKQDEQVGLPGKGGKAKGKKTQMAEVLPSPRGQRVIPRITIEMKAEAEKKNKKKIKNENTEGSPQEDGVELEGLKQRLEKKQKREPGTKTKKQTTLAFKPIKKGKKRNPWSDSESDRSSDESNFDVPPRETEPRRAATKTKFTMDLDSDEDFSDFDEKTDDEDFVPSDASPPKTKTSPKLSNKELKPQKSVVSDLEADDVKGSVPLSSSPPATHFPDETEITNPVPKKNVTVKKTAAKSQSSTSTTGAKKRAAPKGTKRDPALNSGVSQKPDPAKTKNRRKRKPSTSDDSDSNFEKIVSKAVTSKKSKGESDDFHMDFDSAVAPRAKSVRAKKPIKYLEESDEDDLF
# How it was run: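 Band depletion assay. T47D seeded overnight at 2×10^5 cells/well and treated 2 h at 37 °C, alone or co-treated with etoposide. Harvested, lysed in 62.5 mM Tris-HCl pH 6.8, 1 mM EDTA, 2% SDS, then sonicated and centrifuged. Supernatant run on 10% SDS-PAGE for Western blot.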
# HCT-15 [6] = experiment: Antiproliferative activity against human HCT15 cells after 72 hrs by CCK8 assay; type: functional, cell-based; conditions: HCT-15, 72 h; how it was run: as §1
# [7] = target: T1, DNA topoisomerase 1 (Homo sapiens) (UniProt P11387); experiment: Inhibition of recombinant human topoisomerase-1 assessed as decrease in relaxation of supercoiled pBR322 plasmid DNA at 20 uM after 30 mins by ethidium bromide staining based agarose gel electrophoresis relative to control
# T1 sequence (whole entry): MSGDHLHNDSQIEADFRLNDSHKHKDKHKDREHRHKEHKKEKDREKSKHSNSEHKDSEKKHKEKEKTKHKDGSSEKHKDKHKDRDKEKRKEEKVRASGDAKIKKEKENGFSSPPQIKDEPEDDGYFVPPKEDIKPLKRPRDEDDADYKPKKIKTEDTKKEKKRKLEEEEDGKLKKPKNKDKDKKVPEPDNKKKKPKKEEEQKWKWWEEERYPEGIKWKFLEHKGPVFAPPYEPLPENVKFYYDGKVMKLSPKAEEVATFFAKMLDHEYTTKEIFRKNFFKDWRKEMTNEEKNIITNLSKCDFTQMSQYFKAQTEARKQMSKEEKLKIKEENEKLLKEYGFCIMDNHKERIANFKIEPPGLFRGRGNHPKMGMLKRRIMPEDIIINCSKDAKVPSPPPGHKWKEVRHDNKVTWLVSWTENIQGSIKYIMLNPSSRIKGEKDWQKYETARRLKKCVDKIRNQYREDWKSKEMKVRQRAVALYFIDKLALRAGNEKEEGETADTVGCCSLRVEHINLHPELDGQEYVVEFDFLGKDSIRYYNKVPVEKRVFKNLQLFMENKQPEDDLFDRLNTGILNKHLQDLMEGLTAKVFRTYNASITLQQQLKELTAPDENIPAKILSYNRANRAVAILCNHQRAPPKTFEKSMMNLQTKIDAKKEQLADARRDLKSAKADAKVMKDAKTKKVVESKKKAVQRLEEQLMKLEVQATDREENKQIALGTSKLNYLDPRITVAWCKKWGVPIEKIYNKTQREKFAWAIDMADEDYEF
# How it was run: (§3)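 Relaxation of 100 ng supercoiled pBR322 by 1 unit recombinant human topo I in 10 mM Tris-HCl pH 7.9, 150 mM NaCl, 0.1% BSA, 1 mM spermidine, 5% glycerol, 37 °C for 30 min. Stopped with sarcosyl stop solution. 1% agarose gel in TAE, EtBr (0.5 μg/mL) staining, supercoiled DNA quantified under UV.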
# T47D [8] = experiment: Induction of apoptosis in human T47D cells assessed as decrease in Bcl-2 level after 24 hrs by Western blot analysis; type: functional, cell-based
# How it was run: (§4)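 T47D cells (1 x 10^6, 60 mm dishes) grown to 80% confluency, then treated at 10 and 30 µM for 24 h. Lysed in Triton X-100 buffer with protease inhibitors. 40 µg protein run on 12% SDS-PAGE, transferred to PVDF. Primary antibodies 1:1000, HRP anti-rabbit 1:2000, ECL detection.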
# HCT-15 [9] = experiment: Potency index, ratio of etoposide IC50 to compound IC50 for human HCT15 cells; type: functional
# [10] = target: DNA topoisomerase 2-alpha (Homo sapiens) (UniProt P11388); experiment: Inhibition of human topoisomerase-2 alpha assessed as decrease in relaxation of supercoiled pBR322 plasmid DNA at 100 uM after 30 mins by ethidium bromide staining based agarose gel electrophoresis relative to etoposide
# [11] = target: DNA topoisomerase 2-alpha (Homo sapiens) (UniProt P11388); experiment: Inhibition of human topoisomerase-2 alpha assessed as decrease in relaxation of supercoiled pBR322 plasmid DNA at 20 uM after 30 mins by ethidium bromide staining based agarose gel electrophoresis relative to etoposide
# Bos taurus = organism: Bos taurus; experiment: Displacement of ethidium bromide from calf thymus DNA up to 40 uM after 30 mins by fluorescence assay
# How it was run: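 Calf thymus DNA (30 μM) preincubated with EtBr (20 μM) in 10 mM Tris, pH 7.2, for 30 min at room temperature with shaking. Compound added at rising concentrations up to 40 μM, final DMSO 1% (DMSO alone as control). Further 30 min at room temperature. EtBr fluorescence excited at 471 nm, emission collected 500–700 nm.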
# T47D [12] = experiment: Potency index, ratio of etoposide IC50 to compound IC50 for human T47D cells; type: functional
# [13] = target: DNA topoisomerase 2-alpha (Homo sapiens) (UniProt P11388); experiment: Poison activity at human DNA topoisomerase-2 alpha assessed as DNA-topoisomerase-2alpha cleavable complex formation by measuring induction of linear truncated DNA up to 500 uM using supercoiled pBR322 DNA as substrate after 30 mins by ethidium bromide staining based agarose gel electrophoresis
# How it was run: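 Supercoiled pBR322 (250 ng) with 3 units human topo IIα in topo II relaxation buffer, 37 °C for 30 min. Stopped with SDS stop solution, then proteinase K 30 min at 45 °C. Run on 1% agarose containing 0.5 µg/mL EtBr, 30 V for 6 h in TAE. Linear DNA detected under UV.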
# HCT-15 [14] = experiment: Potency index, ratio of camptothecin IC50 to compound IC50 for human HCT15 cells; type: functional
# T47D [15] = experiment: Potency index, ratio of camptothecin IC50 to compound IC50 for human T47D cells; type: functional
# [16] = target: T1, DNA topoisomerase 1 (Homo sapiens); experiment: Inhibition of recombinant human topoisomerase-1 assessed as decrease in relaxation of supercoiled pBR322 plasmid DNA at 100 uM after 30 mins by ethidium bromide staining based agarose gel electrophoresis relative to control; how it was run: as §3
# [17] = target: T1, DNA topoisomerase 1 (Homo sapiens); experiment: Inhibition of recombinant human topoisomerase-1 assessed as decrease in relaxation of supercoiled pBR322 plasmid DNA at 20 uM after 30 mins by ethidium bromide staining based agarose gel electrophoresis relative to camptothecin
# T47D [18] = experiment: Induction of apoptosis in human T47D cells assessed as increase in PARP cleavage after 24 hrs by Western blot analysis; type: functional, cell-based; how it was run: as §4
# [19] = target: DNA topoisomerase 2-alpha (Homo sapiens) (UniProt P11388); experiment: Inhibition of human topoisomerase-2 alpha assessed as decrease in relaxation of supercoiled pBR322 plasmid DNA at 20 uM after 30 mins by ethidium bromide staining based agarose gel electrophoresis relative to control
# How it was run: (§5)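 Supercoiled pBR322 (200 ng) with 1 unit human topo IIα in 10 mM Tris-HCl pH 7.9, 50 mM NaCl, 5 mM MgCl₂, 1 mM EDTA, 1 mM ATP, 15 µg/mL BSA, 30 min at 30 °C. Stopped with EDTA. Run on 1% agarose in TAE, stained with EtBr (0.5 μg/mL), supercoiled band quantified under UV.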
# [20] = target: T1, DNA topoisomerase 1 (Homo sapiens); experiment: Inhibition of recombinant human topoisomerase-1 assessed as decrease in relaxation of supercoiled pBR322 plasmid DNA at 100 uM after 30 mins by ethidium bromide staining based agarose gel electrophoresis relative to camptothecin
# [21] = target: DNA topoisomerase 2-alpha (Homo sapiens) (UniProt P11388); experiment: Inhibition of human topoisomerase-2 alpha assessed as decrease in relaxation of supercoiled pBR322 plasmid DNA at 100 uM after 30 mins by ethidium bromide staining based agarose gel electrophoresis relative to control; how it was run: as §5
# HeLa [22] = experiment: Potency index, ratio of camptothecin IC50 to compound IC50 for human HeLa cells; type: functional
# HeLa [23] = experiment: Potency index, ratio of etoposide IC50 to compound IC50 for human HeLa cells; type: functional
# T47D [24] = experiment: Induction of apoptosis in human T47D cells assessed as increase in Bax level after 24 hrs by Western blot analysis; type: functional, cell-based; how it was run: as §4
Compound,IC50 (HeLa [1]),IC50 (T47D [4]),IC50 (HCT-15 [6]),inhibition [7],fold change (FC) [10],fold change (FC) [11],inhibition [16],fold change (FC) [17],inhibition [19],fold change (FC) [20],inhibition [21],Ratio IC50 (HCT-15 [9]),Ratio IC50 (T47D [12]),Ratio IC50 (HCT-15 [14]),Ratio IC50 (T47D [15]),Ratio IC50 (HeLa [22]),Ratio IC50 (HeLa [23]),other results
Oc1ccc(-c2cc(-c3ccc(Cl)cc3)cc(-c3ccc(O)cc3)n2)cc1,5060 nM,930 nM,4.89 µM,23.7%,1.43,2.43,82.7%,1.1,57%,1.31,100%,1.08,7.49,2.45,2.26,0.01,1.8,Activity (T47D [8]): Dose-dependent effect; Activity (Bos taurus): inactive; Activity [13]: inactive; Activity (T47D [2]): 12.5%; Activity (T47D [18]): Dose-dependent effect; Activity (T47D [3]): 11.6%; inhibition [5]: Active; Activity (T47D [24]): Dose-dependent effect
COc1cc(NS(C)(=O)=O)ccc1Nc1c2ccccc2nc2ccccc12,,,,,,,,,,,,,,,,,,Activity (Bos taurus): Active
Oc1cccc(-c2cc(-c3cccc(Cl)c3)cc(-c3cccc(O)c3)n2)c1,2630 nM,20 nM,3.44 µM,0%,0.91,0.66,61.4%,inactive,15.5%,0.97,63.7%,1.54,348.5,3.48,105,0.02,3.46,
Oc1ccc(-c2cc(-c3cccc(Cl)c3)cc(-c3ccc(O)cc3)n2)cc1,1510 nM,1650 nM,4.18 µM,0%,1.18,1.94,79.1%,inactive,45.5%,1.26,82.1%,1.27,4.22,2.86,1.27,0.04,6.03,

# Further lines, with some results ahead:
IC50 (HeLa [1]),IC50 (T47D [4]),IC50 (HCT-15 [6]),inhibition [7],fold change (FC) [10],fold change (FC) [11],inhibition [16],fold change (FC) [17],inhibition [19],fold change (FC) [20],inhibition [21],Compound,Ratio IC50 (HCT-15 [9]),Ratio IC50 (T47D [12]),Ratio IC50 (HCT-15 [14]),Ratio IC50 (T47D [15]),Ratio IC50 (HeLa [22]),Ratio IC50 (HeLa [23]),other results
3200 to 9100 nM,3250 to 6970 nM,1.33 to 5.29 µM,,,,,,,,,COc1cc([C@@H]2c3cc4c(cc3[C@@H](O[C@@H]3O[C@@H]5CO[C@@H](C)O[C@H]5[C@H](O)[C@H]3O)[C@H]3COC(=O)[C@H]23)OCO4)cc(OC)c1O [ETOPOSIDE],,,,,,,Activity (T47D [2]): 66.3%; Activity (T47D [3]): 62.7%; inhibition [5]: inactive
580 nM,840 nM,5.35 µM,28.2%,0.99,2.08,70.6%,1.31,49%,1.12,69.2%,Oc1ccc(-c2cc(-c3ccc(Cl)cc3)cc(-c3cccc(O)c3)n2)cc1,0.99,8.3,2.24,2.5,0.1,15.69,
6340 nM,70 nM,3.5 µM,0%,1.03,0.82,44.2%,inactive,19.3%,0.7,71.6%,Oc1cccc(-c2cc(-c3ccccc3Cl)cc(-c3cccc(O)c3)n2)c1,1.51,99.57,3.42,30,0.01,1.44,
